Measured values taken from ChEMBL document CHEMBL1629440, “Synthesis and pharmacological properties of novel hydrophilic 5-HT4 receptor antagonists” (Bioorg Med Chem, 2010).

What was measured:
[1] = target: T1, 5-hydroxytryptamine receptor 4 (Homo sapiens, UniProt Q13639); assay: Antagonistic activity at human 5HT4 receptor expressed in HEK293 cells assessed as inhibition of 5-HT stimulated ADCY activity after 20 mins; type: functional, cell-based
Outline: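 Membranes from HEK293 cells stably expressing human 5-HT4(b) at low level (400 fmol/mg). Adenylyl cyclase activity was stimulated by 1 µM 5-HT with 21 antagonist concentrations, 0.1 mM [α-32P]ATP, 4 mM MgCl2, 1 mM IBMX, GTP and ATP-regenerating system, 32 °C, 20 min. [32P]cAMP was isolated on Dowex/alumina columns. IC50 was fitted by non-linear regression and Kb calculated using 5-HT EC50.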

[2] = target: T1, 5-hydroxytryptamine receptor 4; assay: Antagonistic activity at human 5HT4 receptor expressed in HEK293 cells; type: functional, cell-based
[3] = target: T1, 5-hydroxytryptamine receptor 4; assay: Displacement of [3H]GR113808 from human 5HT4 receptor expressed in HEK293 cells by liquid scintillation counting; type: cell-based
Outline: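 Membranes from HEK293 line stably expressing human 5-HT4(b) at high level (5000 fmol/mg). Incubated with 0.3 nM [3H]GR113808 and 21 competitor concentrations in Tris-HCl pH 7.5, EDTA, EGTA, 2 mM MgCl2, ascorbate, 0.1% BSA, 100 µM GTP, room temperature 1 h. Filtered onto PEI-soaked filters, washed, scintillation counted. Ki derived from IC50 via Ki = IC50/(1+L/Kd).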

[4] = Half life in bovine plasma by HPLC; type: ADME, Bos taurus; conditions: cattle
Outline: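 Ester incubated at 40 µM initial concentration in bovine plasma at 37 °C for up to 10 h. Aliquots were removed at intervals and H3PO4 added to release protein-bound drug. Parent ester and free-acid degradation product were quantified by HPLC, and half-life was calculated.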

[5] = Lipophilicity, log D of the compound in octanol buffer at pH 7.4; type: physicochemical
Outline: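 Distribution between octanol and aqueous buffer at pH 7.4. Both phases were diluted and ligand concentration in each measured by HPLC. Not determined where micelles formed.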

T1 sequence (Q13639 whole entry): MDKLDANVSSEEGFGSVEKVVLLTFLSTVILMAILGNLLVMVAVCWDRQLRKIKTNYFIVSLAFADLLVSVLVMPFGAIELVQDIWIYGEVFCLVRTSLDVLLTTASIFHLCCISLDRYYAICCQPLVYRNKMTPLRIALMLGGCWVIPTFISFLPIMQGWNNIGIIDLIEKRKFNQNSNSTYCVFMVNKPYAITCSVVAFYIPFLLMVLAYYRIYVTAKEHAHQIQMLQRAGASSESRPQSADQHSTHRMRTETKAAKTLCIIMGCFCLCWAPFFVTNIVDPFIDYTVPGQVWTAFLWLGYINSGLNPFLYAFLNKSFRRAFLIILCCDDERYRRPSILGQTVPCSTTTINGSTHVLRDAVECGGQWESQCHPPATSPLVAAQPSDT

SMILES | pKb [1] | Ki [2] | Ki [3] | half-life [4] | logD [5]
O=C(O)CCCN1CCC(COC(=O)c2c[nH]c3ccccc23)CC1 | 8.16 | 0.813 nM | – | – | –
O=C(CCCN1CCC(CNC(=O)c2c3n(c4ccccc24)CCCO3)CC1)OCc1ccccc1 | 9.85 | – | 0.0427 nM | 20 min | –
O=C(CCCCCN1CCC(CNC(=O)c2c3n(c4ccccc24)CCCO3)CC1)OCc1ccccc1 | 10.2 | – | 0.141 nM | – | –
CC(C)(C)C(=O)OCOC(=O)c1ccc(CN2CCC(CNC(=O)c3c4n(c5ccccc35)CCCO4)CC2)cc1 | 9.07 | – | 0.339 nM | – | 2.3
O=C(O)CCCN1CCC(CNC(=O)c2c[nH]c3ccccc23)CC1 | 4.62 | 3630 nM | – | – | –
CCOP(=O)(CCN1CCC(CNC(=O)c2c3n(c4ccccc24)CCCO3)CC1)OCC | 8.64 | – | 1.26 nM | – | –
CC(C)(C)OC(=O)CCCN1CCC(CNC(=O)c2c3n(c4ccccc24)CCCO3)CC1 | 9.47 | – | 0.234 nM | – | –
CCCCN1CCC(CNC(=O)c2c3n(c4ccccc24)CCCO3)CC1 [PIBOSEROD] | 9.26 | – | 0.0525 nM | – | 2.2
O=C(O)CCCN1CCC(CNC(=O)c2c3n(c4ccccc24)CCCO3)CC1 | 7.96 | – | 2 nM | – | -1.2
COC(=O)CCCCCCCCCN1CCC(CNC(=O)c2c3n(c4ccccc24)CCCO3)CC1 | 9.33 | – | 0.195 nM | – | –
Cn1cc(C(=O)OCC2CCN(CCNS(C)(=O)=O)CC2)c2ccccc21 | 9.24 | 0.0741 nM | – | – | –
CC(C)(C)OC(=O)CN1CCC(CNC(=O)c2c3n(c4ccccc24)CCCO3)CC1 | 9.01 | – | 0.759 nM | – | –
